According to PMC6062249 (Toxicology Research, 2016):
Where two headings read alike, the source gives them in different places. Blank lines part the entries; values can stand above or below the molecule they belong to.

Legend:
human recombinant CYP1A1 = biological target: T1, human recombinant CYP1A1 (Homo sapiens, UniProt P04798); test: EROD activity of microsomes containing human recombinant CYP1A1; type: biochemical
T1 sequence (P04798 1-512): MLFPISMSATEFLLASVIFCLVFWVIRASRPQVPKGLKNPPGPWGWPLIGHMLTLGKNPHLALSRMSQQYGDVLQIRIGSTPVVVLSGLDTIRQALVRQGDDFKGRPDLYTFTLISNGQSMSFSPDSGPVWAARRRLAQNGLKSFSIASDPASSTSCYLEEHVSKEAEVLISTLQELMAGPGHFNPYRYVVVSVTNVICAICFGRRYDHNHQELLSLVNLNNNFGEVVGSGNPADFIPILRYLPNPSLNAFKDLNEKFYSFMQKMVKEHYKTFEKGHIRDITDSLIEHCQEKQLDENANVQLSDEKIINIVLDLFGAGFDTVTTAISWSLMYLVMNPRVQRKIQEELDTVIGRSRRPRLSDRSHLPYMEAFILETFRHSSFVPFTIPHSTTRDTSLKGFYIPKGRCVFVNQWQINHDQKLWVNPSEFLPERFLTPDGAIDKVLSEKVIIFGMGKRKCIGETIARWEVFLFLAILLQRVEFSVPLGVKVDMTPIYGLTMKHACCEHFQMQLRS
Outline: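 Microsomes containing recombinant human CYP1A1 (2.5 nM) with NADPH-P450 reductase were pre-incubated 5 min with test compound (0.00064–20 μM) or DMSO (final <0.5%). 7-Ethoxyresorufin (0.5 μM) and NADPH (0.4 mM) were then added. Resorufin formation was followed kinetically at 535/590 nm, every 2 s, in triplicate. DMSO control was set as 100% and the no-NADPH reaction as 0%; IC50 was fitted by nonlinear regression.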

[1] = tested on: CYP1A1 mRNA in HaCaT cells; test: CYP1A1 gene expression by qRT-PCR in HaCaT cells, single exposure; type: cell-based, human; conditions: 6 h; for reduction of CYP1A1 mRNA levels compared to DMSO control: dose-dependent, 0.1-10 μM
Outline: (§1)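 Confluent HaCaT cells (seeded 1 × 10^4/well, grown 3 d) were exposed in fresh DMEM to 0.1, 1.0 or 10 μM test compound or DMSO for 6 h. One-step SYBR Green RT-PCR used cell lysate directly with 200 nM primers. Cycling was 48 °C 30 min, 95 °C 10 min, then 40 × (95 °C 15 s, 60 °C 1 min), with melt curve. Expression is 2^–ΔΔCt normalized to B2M; three experiments in duplicate. Calls required p < 0.05 (two-way ANOVA, Bonferroni) and >2-fold versus DMSO; strong inducer was ≥20-fold.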

[2] = tested on: CYP1B1 mRNA in HaCaT cells; test: CYP1B1 gene expression by qRT-PCR in HaCaT cells, single exposure; type: cell-based, human; conditions: 6 h; for reduction of CYP1B1 mRNA levels compared to DMSO control: dose-dependent, 0.1-10 μM
Outline: as §1

[3] = tested on: TCDD induced CYP1-dependent EROD activity in HaCaT cells; test: TCDD-induced cellular EROD activity in HaCaT cells, co-exposure with oxy-PAH; type: cell-based, human; conditions: TCDD 5 nM + 0.1-10 μM oxy-PAH, 6, 12, 24 h
Outline: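 Confluent HaCaT cells were co-exposed to TCDD (5 nM) alone or with 0.1, 1.0 or 10 μM test compound for 6, 12 and 24 h. After a PBS rinse, cells were incubated 20 min at 37 °C with 2 μM 7-ethoxyresorufin in 50 mM sodium phosphate, pH 8.0, and stopped with cold fluorescamine. Resorufin (535/590 nm) was read in triplicate and normalized to fluorescamine protein signal. Activity is % of TCDD alone.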

[4] = tested on: TCDD induced CYP1 mRNA (CYP1A1 and 1B1) in HaCaT cells; test: TCDD-induced CYP1 mRNA; type: cell-based, human; conditions: TCDD 5 nM + 0.1-10 μM oxy-PAH, 6 h
Outline: (§2)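 Confluent HaCaT cells were exposed for 6 h to TCDD (5 nM) alone or with 0.1, 1.0 or 10 μM test compound. CYP1A1 and CYP1B1 mRNA were measured by one-step SYBR Green RT-PCR on cell lysate with 200 nM primers. Quantification used 2^–ΔΔCt with B2M as reference; three experiments in duplicate. Levels are % of TCDD-alone mRNA (100%). Strong inhibitor meant p < 0.05 at ≤1 μM; inhibitor meant p < 0.05 at 10 μM (two-way ANOVA, Bonferroni).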

[5] = tested on: CYP1-dependent EROD activity in HaCaT cells; test: Cellular CYP1-dependent EROD activity in HaCaT cells, single exposure; type: cell-based, human; conditions: HaCaT cells, 0.1, 1.0 or 10 μM, 3-48 h
Outline: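 Confluent HaCaT cells were exposed to 0.1, 1.0 or 10 μM test compound, B[a]P or DMSO for 3, 6, 24 and 48 h. Medium was removed and cells rinsed with PBS, then incubated 20 min at 37 °C with 2 μM 7-ethoxyresorufin in 50 mM sodium phosphate, pH 8.0. The reaction was stopped with cold fluorescamine (0.15 mg/mL in acetonitrile). Resorufin was read at 535/590 nm in triplicate and normalized to protein (fluorescamine, 390/485 nm).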

[6] = tested on: TCDD induced CYP1A1 mRNA in HaCaT cells; test: TCDD-induced CYP1A1 mRNA in HaCaT cells, co-exposure with oxy-PAH; type: cell-based, human; conditions: TCDD 5 nM + 1 μM oxy-PAH, 6 h
Outline: as §2

[7] = tested on: TCDD induced CYP1B1 mRNA in HaCaT cells; test: TCDD-induced CYP1B1 mRNA in HaCaT cells, co-exposure with oxy-PAH; type: cell-based, human; conditions: TCDD 5 nM + 1 μM oxy-PAH, 6 h
Outline: as §2

HaCaT cells = test: Alamar Blue cell viability assay; type: cell-based, human; conditions: 10 μM, alone or with TCDD 5 nM, 24 h
Outline: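 HaCaT keratinocytes were grown in DMEM with 10% FBS at 37 °C, 5% CO2, seeded at 1 × 10^4 cells/well and cultured 3 d to high confluency. Cells were exposed in fresh DMEM to test compound alone or with TCDD (5 nM), with 0.1–0.18% DMSO as solvent control. Afterwards, 10% AlamarBlue in DMEM was added for 1 h at 37 °C and fluorescence read at 560/590 nm. Viability is given as % of DMSO control, from three separate experiments.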

CYP1 = conditions: read-out: reported IC50 values, CYP1 inhibition; cited from earlier work
[8] = IC50, inhibition of CYP1A1-mediated EROD activity, human recombinant CYP1A1 2.5 nM, 7-ethoxyresorufin 0.5 μM, NADPH 0.4 mM, 5 min pre-incubation

Compound: O=C1c2ccccc2C(=O)c2c1ccc1ccccc21 [7,12-BAQ, benz[a]anthracene-7,12-quinone]
- IC50 (human recombinant CYP1A1; [8]): 37 nM
- increase of CYP1A1 mRNA levels compared to DMSO control ([1]; 0.1-10 μM oxy-PAH): up to 60 fold
- increase of CYP1B1 mRNA levels compared to DMSO control ([2]; 0.1-10 μM oxy-PAH): ≤ 40 fold
- inhibition of TCDD-mediated EROD activity (in words) [3]: most potent inhibitors
- effect on TCDD-induced CYP1A1 and 1B1 expression levels (in words) [4]: no effect at all

- IC50 (human recombinant CYP1A1; [8]): > 10000 nM
Compound: O=C1C=Cc2cccc3cccc1c23 [1H-PHO, 1H-phenalen-1-one]

Compound: O=C1C(=O)c2cccc3cccc1c23 [1,2-ACNQ, acenaphthylene-1,2-quinone]
- IC50 (human recombinant CYP1A1; [8]): > 10000 nM

- IC50 (human recombinant CYP1A1; [8]): 2100 nM
- inhibition of TCDD-mediated EROD activity (in words) [3]: significant inhibition
- reduction of TCDD-induced CYP1A1 mRNA levels [6]: around 50%
- reduction of TCDD-induced CYP1B1 mRNA levels [7]: around 50%
Compound: Cc1cc2c(cc1C)C(=O)c1ccccc1C2=O [2,3-DMAQ, 2,3-dimethylanthracene-9,10-quinone]
- induction of cellular EROD activity (in words) [5]: significantly increased levels of enzyme activity compared to the DMSO control but lower than B[a]P

- reduction of CYP1A1 mRNA levels compared to DMSO control [1]: up to 15 fold
- reduction of CYP1B1 mRNA levels compared to DMSO control [2]: up to 15 fold
- inhibition of TCDD-mediated EROD activity (in words) [3]: significant inhibition
- reduction of TCDD-induced CYP1A1 mRNA levels [6]: around 50%
- reduction of TCDD-induced CYP1B1 mRNA levels [7]: around 50%
Compound: O=C1c2cccc3ccc4ccc5cccc1c5c4c23 [6H-BPO, 6H-benzo[cd]pyren-6-one]
- induction of cellular EROD activity (in words) [5]: significantly increased levels of enzyme activity compared to the DMSO control but lower than B[a]P
- cytotoxicity (Alamar Blue viability, in words) (HaCaT cells): not associated with increased cytotoxicity

Compound: Clc1cc2c(cc1Cl)Oc1cc(Cl)c(Cl)cc1O2 [TCDD, 2,3,7,8-Tetrachlorodibenzo-p-dioxin, reference compound]
- increase of CYP1A1 mRNA levels compared to DMSO control ([1]; TCDD alone 5 nM): 138 fold
- increase of CYP1B1 mRNA levels compared to DMSO control ([2]; TCDD alone 5 nM): 36 fold

- IC50 (human recombinant CYP1A1; [8]): > 10000 nM
Compound: O=C1CCc2ccccc21 [1-INO, 1-Indanone]

- increase of CYP1A1 mRNA levels compared to DMSO control ([1]; 0.1-10 μM oxy-PAH): up to 60 fold
- increase of CYP1B1 mRNA levels compared to DMSO control ([2]; 0.1-10 μM oxy-PAH): ≤ 40 fold
- inhibition of TCDD-mediated EROD activity (in words) [3]: significant inhibition
- effect on TCDD-induced CYP1A1 and 1B1 expression levels (in words) [4]: no effect at all
Compound: O=C1c2ccccc2C(=O)c2cc3ccccc3cc21 [5,12-NQ, naphthacene-5,12-quinone]

Compound: c1ccc2cc3c(ccc4ccccc43)cc2c1 [benz[a]anthracene]
- IC50 (CYP1): < 100 nM

Compound: O=C1C(=O)c2ccccc2-c2ccccc21 [9,10-PQ, phenanthrene-9,10-quinone]
- cytotoxicity (Alamar Blue viability, in words) (HaCaT cells): increased cytotoxicity

Compound: c1ccc2c(c1)ccc1nc3ccc4ccccc4c3cc12 [dibenz[a,j]acridine]
- IC50 (CYP1): < 100 nM

Compound: c1cc2ccc3cccc4ccc(c1)c2c34 [pyrene]
- IC50 (CYP1): < 100 nM

Compound: O=C1c2ccccc2-c2cccc3cccc1c23 [7H-BAO, 7H-benz[de]anthracene-7-one]
- IC50 (human recombinant CYP1A1; [8]): 770 nM

Compound: O=C1c2ccccc2C(=O)c2ccccc21 [9,10-AQ, anthracene-9,10-quinone]
- IC50 (human recombinant CYP1A1; [8]): > 10000 nM
- reduction of CYP1A1 mRNA levels compared to DMSO control [1]: up to 15 fold
- reduction of CYP1B1 mRNA levels compared to DMSO control [2]: up to 15 fold
- inhibition of TCDD-mediated EROD activity (in words) [3]: significant inhibition

Compound: O=C1C=CC(=O)c2c1ccc1c2ccc2ccccc21 [1,4-CHRQ, chrysene-1,4-quinone]
- IC50 (human recombinant CYP1A1; [8]): 6200 nM
- induction of cellular EROD activity (in words) [5]: did not induce EROD activity
- increase of CYP1A1 mRNA levels compared to DMSO control ([1]; 0.1-10 μM oxy-PAH): up to 60 fold
- increase of CYP1B1 mRNA levels compared to DMSO control ([2]; 0.1-10 μM oxy-PAH): ≤ 40 fold
- effect on TCDD-induced CYP1A1 and 1B1 expression levels (in words) [4]: no effect at all

- IC50 (human recombinant CYP1A1; [8]): 320 nM
- reduction of CYP1A1 mRNA levels compared to DMSO control [1]: up to 15 fold
- reduction of CYP1B1 mRNA levels compared to DMSO control [2]: up to 15 fold
Compound: O=c1c2cccc3ccc4cccc1c4c32 [4H-CPO, 4H-Cyclopenta[def]phenanthrene-4-one]
- induction of cellular EROD activity (in words) [5]: significantly increased levels of enzyme activity compared to the DMSO control but lower than B[a]P

Compound: O=c1cc(-c2ccccc2)oc2c1ccc1ccccc12 [αNF, α-Naphthoflavone]
- IC50 (CYP1): < 100 nM

Compound: Cc1ccc2c(c1)C(=O)c1ccccc1C2=O [2-MAQ, 2-methylanthracene-9,10-quinone]
- induction of cellular EROD activity (in words) [5]: significantly increased levels of enzyme activity compared to the DMSO control but lower than B[a]P

Compound: O=C1c2ccccc2-c2ccc3ccccc3c21 [BFLO, benzo[a]fluorenone]
- IC50 (human recombinant CYP1A1; read-out: IC50, inhibition of CYP1A1-mediated EROD activity, human recombinant CYP1A1 2.5 nM, 7-ethoxyresorufin 0.5 μM, NADPH 0.4 mM, 5 min pre-incubation): 61 nM
- increase of CYP1A1 mRNA levels compared to DMSO control ([1]; 0.1-10 μM oxy-PAH): up to 60 fold
- increase of CYP1B1 mRNA levels compared to DMSO control ([2]; 0.1-10 μM oxy-PAH): ≤ 40 fold
- inhibition of TCDD-mediated EROD activity (in words) [3]: most potent inhibitors
- reduction of TCDD-induced CYP1A1 mRNA levels [6]: around 50%
- reduction of TCDD-induced CYP1B1 mRNA levels [7]: around 50%

- IC50 (human recombinant CYP1A1; [8]): 3000 nM
Compound: O=C1c2ccccc2-c2ccccc21 [9-FLO, 9-fluorenone]
